Reference: ChEMBL document CHEMBL3992522, “Antileishmanial Activity of Pyrazolopyridine Derivatives and Their Potential as an Adjunct Therapy with Miltefosine” (J Med Chem, 2017)
Values after ≈ are worked out from the molar mass of the structure shown. Active and inactive are the calls of the source. The rule behind the calls is not given here.

How the values were obtained:
[1] = Selectivity index, ratio of CC50 for mouse J774 cells to IC50 for Leishmania donovani MHOM/IN/80/DD8 amastigote forms infected in mouse J774 cells; format: toxicity, cell-based; conditions: read-out: Ratio CC50/IC50
Procedure, shortened: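 CC50: Vero or J774 cells (1×10^5/well) exposed 72 h to seven two-fold dilutions, 500–7.81 μM; MTT 2 h at 37 °C, formazan in DMSO read at 540 nm. IC50: luciferase-expressing Dd8 amastigotes in J774 macrophages (1:8), 72 h, luminescence, four-parameter Hill fit. SI = CC50/IC50, IC50 mean of three experiments.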

Leishmania donovani [2] = test: Antileishmanial activity against Leishmania donovani MHOM/IN/80/DD8 amastigote forms harboring luciferase gene infected in mouse J774 cells after 72 hrs by Steady-Glo reagent based two fold dilution assay; format: functional; conditions: MHOM/IN/80/DD8, 72 h
Procedure, shortened: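 Promastigotes or J774-resident amastigotes treated 72 h with six two-fold dilutions from 200 µM down to 6.25 µM. Luciferase RLU fitted by four-parameter Hill non-linear regression to derive the […] inhibitory concentration (MIC).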

[3] = Cytotoxicity against mouse J774 cells assessed as cell viability […] after 72 hrs by MTT assay relative to control; format: cell-based; conditions: read-out: Activity
Procedure, shortened: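 Vero and J774 cells seeded at 1×10^5 per well for 24 h, then exposed 72 h to seven two-fold dilutions from 500 to 7.81 μM. MTT solution (5 mg/mL stock) added for 2 h at 37 °C, formazan dissolved in DMSO and read at 540 nm. CC50 derived by the Huber and Koella method.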

Leishmania donovani [4] = test: Antileishmanial activity against Leishmania donovani MHOM/IN/80/DD8 amastigote forms harboring luciferase gene infected in mouse J774 cells at 4.05 uM up to 72 hrs by Giemsa staining based assay relative to control; format: functional; conditions: MHOM/IN/80/DD8, J774, 72 h
Procedure, shortened: (§1)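 J774 macrophages in chamber slides infected with Dd8 promastigotes (1:10 cell:parasite in methods; 1:8 in legend) for 24 h, then treated 48 and 72 h. Cells methanol-fixed, stained with 20% Giemsa. Amastigotes per 100 macrophages counted against untreated infected controls.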

Leishmania donovani [5] = test: Antileishmanial activity against Leishmania donovani MHOM/IN/80/DD8 amastigote forms harboring luciferase gene infected in mouse J774 cells at 50 uM up to 72 hrs by Giemsa staining based assay relative to control; format: functional; conditions: MHOM/IN/80/DD8, J774, 72 h; procedure, shortened: as §1
Leishmania donovani [6] = test: Antileishmanial activity against Leishmania donovani MHOM/IN/80/DD8 amastigote forms harboring luciferase gene infected in mouse J774 cells at 6.25 to 12.5 uM up to 4 days by Steady-Glo reagent based luminescence assay; format: functional, cell-based
Procedure, shortened: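 Infected J774 macrophages held at 37 °C with two-fold dilutions from 200 to 6.25 µM. Intracellular amastigote growth followed by luciferase activity in lysed macrophages, expressed as RLU, over time. Three independent experiments.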

[7] = Half life in mouse liver S9 fractions at 1 mM in presence of NADPH by HPLC method; format: ADME, tissue-based
Liver = test: Intrinsic clearance in mouse liver S9 fractions assessed per mg protein at 1 mM in presence of NADPH by HPLC method; format: ADME; conditions: s9, 1000 µM
[8] = Metabolic stability in mouse liver S9 fractions assessed as rate constant for metabolism at 1 mM after 60 mins in presence of NADPH by HPLC method; format: ADME, tissue-based
Leishmania donovani [9] = test: Antileishmanial activity against Leishmania donovani amastigote forms infected in Balb/c mouse assessed as inhibition of parasitic burden in liver at 100 mg/kg, ip administered for 5 consecutive days measured on day 7 post last treatment by Giemsa staining based assay relative to control; format: functional; conditions: 168 h
Leishmania donovani [10] = test: Antileishmanial activity against Leishmania donovani amastigote forms infected in Balb/c mouse assessed as inhibition of parasitic burden in spleen at 50 mg/kg, ip administered for 5 consecutive days measured up to 7 weeks post treatment by Giemsa staining based assay; format: functional, organism-based
Mus musculus [11] = test: Toxicity in Balb/c mouse infected with Leishmania donovani amastigote forms assessed as changes in body weight at 12.5 to 200 mg/kg, ip administered for 5 consecutive days; format: organism-based; conditions: in vivo
Procedure, shortened: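 L. donovani-infected BALB/c mice (15-day infection, 5 per group) dosed for five consecutive days: test compound 12.5–200 mg/kg i.p. in 8% DMSO, miltefosine orally in TDW, alone or in combination. Body weight followed after treatment.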

Leishmania donovani [12] = test: Antileishmanial activity against Leishmania donovani amastigote forms infected in Balb/c mouse assessed as reduction in spleen weight at 12.5 to 200 mg/kg, ip administered for 5 consecutive days co-treated with 5 to 25 mg/kg, po miltefosine; format: functional, organism-based
Mus musculus [13] = test: Restoration of T cell proliferation in Balb/c mouse splenocytes infected with Leishmania donovani amastigote forms at 25 mg/kg, ip co-treated with 5 mg/kg, po miltefosine administered for 5 consecutive days measured on day 7 post last treatment followed by soluble Leishmania donovani promastigote antigen-stimulation for 72 hrs by MTT assay relative to control; format: functional
Procedure, shortened: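 Splenocytes from treated infected BALB/c mice (day 4 or 7 post-treatment) isolated by Ficoll gradient, plated at 10^5/well in triplicate in phenol red-free RPMI 1640, stimulated with 5 μg/mL SLA for 72 h at 37 °C, 5% CO2. Proliferation read by MTT (0.5 mg/mL), formazan dissolved in DMSO, OD 540 nm.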

Mus musculus [14] = test: Increase in IFN-gamma level in Balb/c mouse splenocytes infected with Leishmania donovani amastigote forms at 25 mg/kg, ip co-treated with 5 mg/kg, po miltefosine administered for 5 consecutive days measured on day 7 post last treatment by sandwich ELISA relative to control; format: functional
Procedure, shortened: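 Splenocytes (2×10^6) from treated infected BALB/c mice taken on day 4 or 7 post-treatment. Cultured in phenol-red-free RPMI 1640 with 5 μg/mL soluble L. donovani antigen for 72 h at 37 °C, 5% CO2. Supernatant cytokines measured by sandwich ELISA against a standard curve. Mean ± SD, n = 5 mice per group, three independent experiments.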

Leishmania donovani [15] = test: Induction of apoptosis in Leishmania donovani MHOM/IN/80/DD8 promastigote forms assessed as late apoptotic cells at 50 uM after 48 hrs by Annexin V-FITC/propidium iodide staining based flow cytometry (reference value: 0.86%); format: functional
Leishmania donovani [16] = test: Induction of apoptosis in Leishmania donovani MHOM/IN/80/DD8 promastigote forms assessed as early apoptotic cells at IC50 after 48 hrs by Annexin V-FITC/propidium iodide staining based flow cytometry (reference value: 7.41%); format: functional
Leishmania donovani [17] = test: Induction of apoptosis in Leishmania donovani MHOM/IN/80/DD8 promastigote forms assessed as DNA fragmentation at 50 uM after 48 hrs by propidium iodide staining based TUNEL assay; format: functional
Procedure, shortened: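 DNA fragmentation detected by TUNEL under fluorescence and phase-contrast microscopy, with counts of TUNEL-positive cells; three independent experiments.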

Leishmania donovani [18] = test: Induction of mitochondrial membrane potential loss in Leishmania donovani MHOM/IN/80/DD8 promastigote forms at 50 uM after 48 hrs by JC-1 staining based flow cytometry (reference value: 5.02%); format: functional
[19] = Elimination rate constant in Swiss mouse at 50 mg/kg, po by LC-MS/MS analysis; format: ADME, organism-based; conditions: in vivo
[20] = Cmax in Swiss mouse at 50 mg/kg, po by LC-MS/MS analysis; format: ADME, organism-based; parameters: dose 50 mg/kg, route oral; conditions: in vivo
[21] = Apparent clearance in Swiss mouse at 50 mg/kg, po by LC-MS/MS analysis; format: ADME, organism-based; conditions: in vivo

COc1ccc(C2C3=C(CCC3=O)Nc3c2c(-c2c[nH]c4ccccc24)nn3-c2ccc(Cl)c(Cl)c2)cc1OC (configuration not stated)
selectivity ratio [1]: 101
MIC (Leishmania donovani [2]): 50 µM (≈ 28.6 µg/mL)
viability at 72 h [3]: > 95%
inhibition at 4.05 µM (Leishmania donovani [4]): > 93%
inhibition at 50 µM (Leishmania donovani [5]): > 93%
Activity (Leishmania donovani [6]): Active
half-life at 1000 µM [7]: 50.5 min
CLH (Liver): 27.47 µL/min
k el at 1 h, 1000 µM [8]: 0.000217 s⁻¹
inhibition in vivo at 100 mg/kg (Leishmania donovani [9]): 92.7%
inhibition (Leishmania donovani [10]): Active
Activity (Mus musculus [11]): Non-Toxic
Activity (Leishmania donovani [12]): Active
fold change (FC) (Mus musculus [13]): 8.4
fold change (FC) (Mus musculus [14]): 8.5
Activity (Leishmania donovani [15]): 54.2%
Activity (Leishmania donovani [16]): 17.2%
Activity (Leishmania donovani [17]): Active
Activity (Leishmania donovani [18]): 44.9%
k el [19]: 3.89e-05 s⁻¹
Cmax [20]: 4.88 µM
CL/F [21]: 47.3 mL/min/kg
